In ChEMBL document CHEMBL1135612, “Identification of potent and selective small-molecule inhibitors of caspase-3 through the use of extended tethering and structure-based drug design” (J Med Chem, 2002):

What was measured:
Caspase-3 = target: T1, Caspase-3 (Homo sapiens, UniProt P42574); experiment: Inhibitory activity against Caspase-3
T1 sequence (P42574 whole entry): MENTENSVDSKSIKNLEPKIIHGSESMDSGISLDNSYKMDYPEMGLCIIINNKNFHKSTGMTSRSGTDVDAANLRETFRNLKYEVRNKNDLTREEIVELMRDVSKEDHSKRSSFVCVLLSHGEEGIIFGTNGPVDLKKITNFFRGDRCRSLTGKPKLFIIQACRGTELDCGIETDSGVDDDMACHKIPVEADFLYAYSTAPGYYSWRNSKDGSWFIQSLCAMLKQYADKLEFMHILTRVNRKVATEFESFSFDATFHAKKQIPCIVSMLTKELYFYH

Caspase-4 = target: T2, Caspase-4 (Homo sapiens, UniProt P49662); experiment: Inhibitory activity against Caspase-4
T2 sequence (P49662 whole entry): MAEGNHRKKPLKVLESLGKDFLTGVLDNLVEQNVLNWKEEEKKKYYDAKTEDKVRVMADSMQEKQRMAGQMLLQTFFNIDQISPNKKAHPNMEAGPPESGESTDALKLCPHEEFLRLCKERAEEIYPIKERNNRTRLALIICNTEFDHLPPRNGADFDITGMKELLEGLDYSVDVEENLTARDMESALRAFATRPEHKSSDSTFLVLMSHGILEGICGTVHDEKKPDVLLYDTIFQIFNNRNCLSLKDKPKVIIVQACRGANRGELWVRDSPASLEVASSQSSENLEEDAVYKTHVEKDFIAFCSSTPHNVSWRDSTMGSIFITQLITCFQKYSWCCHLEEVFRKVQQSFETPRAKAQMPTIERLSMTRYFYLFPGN
In short: (§1)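 Human recombinant caspase-1 (3 nM; 4 µM Ac-WEHD-AFC), -2 (17 nM; 40 µM Ac-VDVAD-AFC), -4 (60 nM; 30 µM Ac-WEHD-AFC) or -6 (2 nM; 7 µM Ac-VEID-AFC), final concentrations. Buffer: 25 mM HEPES pH 7.4, 0.1% CHAPS, 50 mM KCl, 5 mM β-ME. Enzyme preincubated 30 min RT with compound titrated in DMSO. Substrate starts reaction. AFC kinetics (ex 365/em 495 nm) read 15 min RT. IC50 from four-parameter fit.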

Caspase-5 = target: T3, Caspase-5 (Homo sapiens, UniProt P51878); experiment: Inhibitory activity against Caspase-5
T3 sequence (P51878 whole entry): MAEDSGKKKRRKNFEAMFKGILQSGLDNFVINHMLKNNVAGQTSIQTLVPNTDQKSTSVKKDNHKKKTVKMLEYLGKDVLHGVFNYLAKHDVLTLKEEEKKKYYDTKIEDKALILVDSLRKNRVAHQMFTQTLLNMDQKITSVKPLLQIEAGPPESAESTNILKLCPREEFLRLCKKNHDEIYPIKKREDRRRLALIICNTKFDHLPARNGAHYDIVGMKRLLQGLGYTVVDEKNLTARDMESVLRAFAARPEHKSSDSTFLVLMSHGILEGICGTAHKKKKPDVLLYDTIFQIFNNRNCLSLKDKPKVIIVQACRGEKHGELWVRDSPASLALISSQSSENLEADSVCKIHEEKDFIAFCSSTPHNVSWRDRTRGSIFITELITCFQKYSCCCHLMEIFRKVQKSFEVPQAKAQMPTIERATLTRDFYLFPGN
In short: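 Recombinant human caspase-5 at 83 nM, final, with 30 µM Ac-WEHD-AFC in 100 mM HEPES pH 7.4, 10% sucrose, 0.1% CHAPS, 200 mM NaCl, 10 mM DTT. Enzyme and DMSO-titrated compound stood together 30 min at RT before substrate addition. Fluorescence (ex 365/em 495 nm) followed kinetically 15 min at RT. IC50 came from a four-parameter curve fit.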

Caspase-6 = target: T4, Caspase-6 (Homo sapiens, UniProt P55212); experiment: Inhibitory activity against Caspase-6; in short: as §1
T4 sequence (P55212 whole entry): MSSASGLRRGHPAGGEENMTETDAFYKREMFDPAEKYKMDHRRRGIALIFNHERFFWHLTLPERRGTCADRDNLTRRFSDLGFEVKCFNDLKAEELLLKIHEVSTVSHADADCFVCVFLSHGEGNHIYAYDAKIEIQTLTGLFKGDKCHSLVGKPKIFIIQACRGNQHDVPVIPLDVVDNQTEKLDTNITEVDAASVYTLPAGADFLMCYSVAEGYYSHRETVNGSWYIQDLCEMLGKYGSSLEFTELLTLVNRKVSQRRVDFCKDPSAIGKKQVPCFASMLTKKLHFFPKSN

Caspase-2 = target: T5, Caspase-2 (Homo sapiens, UniProt P42575); experiment: Inhibitory activity against of Caspase-2; in short: as §1
T5 sequence (P42575 whole entry): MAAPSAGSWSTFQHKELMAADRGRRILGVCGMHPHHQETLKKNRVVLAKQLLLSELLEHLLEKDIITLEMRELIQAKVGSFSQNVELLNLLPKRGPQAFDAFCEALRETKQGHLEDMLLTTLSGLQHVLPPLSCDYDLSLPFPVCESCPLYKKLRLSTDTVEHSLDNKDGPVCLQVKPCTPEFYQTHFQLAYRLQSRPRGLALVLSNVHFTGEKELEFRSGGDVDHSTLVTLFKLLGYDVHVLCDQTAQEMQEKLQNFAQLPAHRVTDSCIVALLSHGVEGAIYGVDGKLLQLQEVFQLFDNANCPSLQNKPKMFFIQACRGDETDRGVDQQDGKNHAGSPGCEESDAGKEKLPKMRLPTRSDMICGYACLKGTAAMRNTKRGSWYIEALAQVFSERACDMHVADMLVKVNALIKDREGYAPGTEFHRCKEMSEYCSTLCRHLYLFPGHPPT

Caspase-1 = target: T6, Caspase-1 (Homo sapiens, UniProt P29466); experiment: Inhibitory activity against of Caspase-1; in short: as §1
T6 sequence (P29466 whole entry): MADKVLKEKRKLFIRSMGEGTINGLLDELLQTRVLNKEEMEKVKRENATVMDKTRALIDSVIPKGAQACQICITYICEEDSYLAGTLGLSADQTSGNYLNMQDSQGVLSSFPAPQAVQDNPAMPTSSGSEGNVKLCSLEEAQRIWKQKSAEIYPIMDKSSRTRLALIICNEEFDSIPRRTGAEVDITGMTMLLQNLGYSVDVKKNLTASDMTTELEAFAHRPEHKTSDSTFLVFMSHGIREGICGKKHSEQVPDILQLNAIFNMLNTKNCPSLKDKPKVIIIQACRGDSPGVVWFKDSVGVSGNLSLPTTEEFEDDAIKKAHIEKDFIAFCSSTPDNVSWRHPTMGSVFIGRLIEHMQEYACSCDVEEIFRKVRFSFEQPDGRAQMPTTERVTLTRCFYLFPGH

Caspase-8 = Caspase-8 (Homo sapiens, UniProt Q14790); experiment: Inhibitory activity against Caspase-8
In short: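 In-house expressed, purified human caspase-8 at 10 nM, final, with 3 µM Ac-IETD-AFC in 100 mM HEPES pH 7.4, 10% sucrose, 0.1% CHAPS, 10 mM DTT. Enzyme was preincubated 30 min at RT with DMSO-titrated compound, and substrate started the reaction. Fluorescence (ex 365/em 495 nm) was read kinetically for 15 min at RT. IC50 came from a four-parameter fit.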

Caspase-7 = target: T7, Caspase-7 (Homo sapiens, UniProt P55210); experiment: Inhibitory activity against Caspase-7
T7 sequence (P55210 whole entry): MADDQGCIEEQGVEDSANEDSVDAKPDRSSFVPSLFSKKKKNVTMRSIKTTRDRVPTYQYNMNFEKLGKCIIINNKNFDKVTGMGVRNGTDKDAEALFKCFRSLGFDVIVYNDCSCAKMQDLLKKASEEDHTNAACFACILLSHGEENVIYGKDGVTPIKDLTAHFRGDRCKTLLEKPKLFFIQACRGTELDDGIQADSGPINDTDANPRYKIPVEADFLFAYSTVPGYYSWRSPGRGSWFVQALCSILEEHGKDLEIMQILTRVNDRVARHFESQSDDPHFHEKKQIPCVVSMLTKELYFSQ
In short: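 Caspase-7 assay: 1 nM recombinant human enzyme and 30 µM Ac-DEVD-AFC, final, in 25 mM HEPES pH 7.4, 0.1% CHAPS, 50 mM KCl, 5 mM CaCl2, 5 mM β-ME. Enzyme preincubated 30 min RT with compound titrated in DMSO, then substrate added. Kinetic AFC fluorescence (ex 365/em 495 nm) over 15 min at RT. IC50 by four-parameter fit.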

Sequence of Caspase-8 (Q14790 217-374 limits assumed): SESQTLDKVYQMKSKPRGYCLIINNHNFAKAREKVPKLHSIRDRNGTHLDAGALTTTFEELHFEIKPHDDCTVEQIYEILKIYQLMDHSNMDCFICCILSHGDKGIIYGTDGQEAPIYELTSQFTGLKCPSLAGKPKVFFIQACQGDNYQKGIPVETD
Sequence of Caspase-8 (Q14790 385-479 limits assumed): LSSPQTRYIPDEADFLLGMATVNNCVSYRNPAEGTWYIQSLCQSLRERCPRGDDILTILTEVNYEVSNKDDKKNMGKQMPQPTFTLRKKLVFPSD

| Compound | Ki (Caspase-3) | Ki (Caspase-4) | Ki (Caspase-5) | Ki (Caspase-6) | Ki (Caspase-2) | Ki (Caspase-1) | Ki (Caspase-8) | Ki (Caspase-7) |
| --- | --- | --- | --- | --- | --- | --- | --- | --- |
| O=C[C@H](CC(=O)O)NC(=O)c1ccc(CNS(=O)(=O)c2ccc(O)c(C(=O)O)c2)s1 | 0.12 µM | 38 µM | 24 µM | 0.54 µM | 21 µM | 1.9 µM | 0.05 µM | 0.12 µM |
| Cc1cc(CNS(=O)(=O)c2ccc(O)c(C(=O)O)c2)sc1C(=O)N[C@@H](CC(=O)O)C(=O)CSCc1ccccc1Cl | 0.04 µM | 27 µM | 36 µM | 2.4 µM | 37 µM | 2.7 µM | 0.71 µM | 0.94 µM |
| CN(Cc1ccc(O)c(C(=O)O)c1)Cc1ccc(C(=O)N[C@@H](CC(=O)O)C(=O)CSCc2ccccc2Cl)s1 | 0.09 µM | 96 µM | 98 µM | 22 µM | 30 µM | 12 µM | 4 µM | 0.19 µM |
| O=C[C@H](CC(=O)O)NC(=O)c1ccc(CNS(=O)(=O)c2ccc(O)c(C(=O)O)c2)nc1 | 0.05 µM | 92 µM | 22 µM | 1.4 µM | 0.96 µM |  | 0.88 µM | 0.13 µM |
| O=C[C@H](CC(=O)O)NC(=O)c1ccc(CNS(=O)(=O)c2ccc(O)c(C(=O)O)c2)cc1 | 0.2 µM | 21 µM | 12 µM | 1 µM | 9 µM | 0.16 µM | 0.15 µM | 0.47 µM |

Now those with a lower Ki (Caspase-3), led by results:

| Ki (Caspase-3) | Ki (Caspase-4) | Ki (Caspase-5) | Ki (Caspase-6) | Ki (Caspase-2) | Ki (Caspase-1) | Ki (Caspase-8) | Ki (Caspase-7) | Compound |
| --- | --- | --- | --- | --- | --- | --- | --- | --- |
| 0.02 µM | > 100 µM | 63 µM | 9.7 µM | 64 µM | 3.2 µM | 0.33 µM | 0.13 µM | O=C(O)C[C@H](NC(=O)c1ccc(CNS(=O)(=O)c2ccc(O)c(C(=O)O)c2)s1)C(=O)CSCc1ccccc1Cl |
| 0.02 µM | 22 µM | 32 µM | 0.19 µM | 30 µM | 25 µM | 28 µM | 0.09 µM | O=C(O)C[C@H](NC(=O)c1cnc(CNS(=O)(=O)c2ccc(O)c(C(=O)O)c2)nc1)C(=O)CSCc1ccccc1Cl |
| 0.03 µM | 13 µM | 23 µM | 2.3 µM | 16 µM | 8.3 µM | 19 µM | 0.09 µM | O=C(O)C[C@H](NC(=O)c1cnc(CNS(=O)(=O)c2ccc(O)c(C(=O)O)c2)s1)C(=O)CSCc1ccccc1Cl |
